Converted amounts (≈) assume the structure as drawn. The source made the active and inactive calls. The calls are words filed in the database; no cut-off is given here.
What was measured:
[1] = tested on: HeLa; test: Cytotoxicity against human HeLa cells assessed as surviving fraction after 48 hrs by SRB assay; assay type: functional, cell-based; conditions: Homo sapiens, HeLa, 48 h; read-out: IC50
Procedure, shortened: (§1)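 Cells seeded at 10⁴ cells/well and left 24 h to attach, then exposed to […] in triplicate wells per dose. Incubation 48 h, 37 °C, 5% CO₂. Cells fixed and stained with sulforhodamine B, excess dye removed with acetic acid, bound dye taken up in Tris EDTA and read on an ELISA reader. Surviving fraction plotted against concentration.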

[2] = Antitumor activity against mouse EAC cells assessed as inhibition of cell viability at 100 ug/ml after 2 hrs by trypan blue exclusion assay; assay type: functional; conditions: Ehrlich
Procedure, shortened: (§2)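 EAC cells aspirated from ascitic fluid of inoculated mice and diluted in saline; 0.1 mL cell suspension, 0.8 mL RPMI 1640 and 0.1 mL compound (25, 50 or 100) incubated 2 h at 37 °C; non-viable cells counted by trypan blue exclusion; % non-viable = dead/total × 100.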

[3] = tested on: U-251; test: Cytotoxicity against human U251 cells assessed as surviving fraction after 48 hrs by SRB assay; assay type: functional, cell-based; procedure, shortened: as §1
[4] = tested on: HCT-116; test: Cytotoxicity against human HCT116 cells assessed as surviving fraction after 48 hrs by SRB assay; assay type: functional, cell-based; procedure, shortened: as §1
[5] = Antitumor activity against mouse EAC cells assessed as inhibition of cell viability at 50 ug/ml after 2 hrs by trypan blue exclusion assay; assay type: functional; conditions: Ehrlich; procedure, shortened: as §2
[6] = Antitumor activity against mouse EAC cells assessed as inhibition of cell viability at 25 ug/ml after 2 hrs by trypan blue exclusion assay; assay type: functional; conditions: Ehrlich; procedure, shortened: as §2
[7] = tested on: MCF7; test: Cytotoxicity against human MCF7 cells assessed as surviving fraction after 48 hrs by SRB assay; assay type: functional, cell-based; procedure, shortened: as §1
[8] = tested on: HepG2; test: Cytotoxicity against human HepG2 cells assessed as surviving fraction after 48 hrs by SRB assay; assay type: functional, cell-based; conditions: Homo sapiens, HepG2, 48 h; read-out: IC50; procedure, shortened: as §1
[9] = tested on: Pseudomonas aeruginosa; test: Antibacterial activity against Pseudomonas aeruginosa NCIB 9016 at 2.5 mg/ml by agar disk diffusion assay; assay type: functional; conditions: for zone of inhibition at 2500 µg/mL: Pseudomonas aeruginosa, NCIB 9016, read-out: DIZ
[10] = tested on: Candida albicans; test: Antifungal activity against Candida albicans IMRU 3669 at 5 mg/ml by agar disk diffusion assay; assay type: functional; conditions: Candida albicans, IMRU 3669; read-out: DIZ
Procedure, shortened: (§3)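 Fungi maintained on Czapek's Dox agar; agar well diffusion with 1 cm wells and […] of each concentration (1, 2.5, 5 mg/mL) in DMF; inhibition zone diameter measured.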

[11] = tested on: Aspergillus niger; test: Antifungal activity against Aspergillus niger Ferm-BAM C-21 at 5 mg/ml by agar disk diffusion assay; assay type: functional; conditions: read-out: DIZ; procedure, shortened: as §3
[12] = tested on: Candida albicans; test: Antifungal activity against Candida albicans IMRU 3669 at 1 mg/ml by agar disk diffusion assay; assay type: functional; conditions: read-out: DIZ; procedure, shortened: as §3
[13] = tested on: Bacillus subtilis; test: Antibacterial activity against Bacillus subtilis NCIB 3610 at 2.5 mg/ml by agar disk diffusion assay; assay type: functional; conditions: for zone of inhibition at 2500 µg/mL: Bacillus subtilis, NCIB 3610, read-out: DIZ
[14] = tested on: Bacillus subtilis; test: Antibacterial activity against Bacillus subtilis NCIB 3610 at 1 mg/ml by agar disk diffusion assay; assay type: functional; conditions: for zone of inhibition at 1000 µg/mL: Bacillus subtilis, NCIB 3610, read-out: DIZ
[15] = tested on: Candida albicans; test: Antifungal activity against Candida albicans IMRU 3669 at 2.5 mg/ml by agar disk diffusion assay; assay type: functional; conditions: read-out: DIZ; procedure, shortened: as §3
[16] = tested on: Bacillus subtilis; test: Antibacterial activity against Bacillus subtilis NCIB 3610 at 5 mg/ml by agar disk diffusion assay; assay type: functional; conditions: for zone of inhibition at 5000 µg/mL: Bacillus subtilis, NCIB 3610, read-out: DIZ
[17] = tested on: Pseudomonas aeruginosa; test: Antibacterial activity against Pseudomonas aeruginosa NCIB 9016 at 5 mg/ml by agar disk diffusion assay; assay type: functional; conditions: for zone of inhibition at 5000 µg/mL: Pseudomonas aeruginosa, NCIB 9016, read-out: DIZ
[18] = tested on: Pseudomonas aeruginosa; test: Antibacterial activity against Pseudomonas aeruginosa NCIB 9016 at 1 mg/ml by agar disk diffusion assay; assay type: functional
[19] = tested on: Escherichia coli; test: Antibacterial activity against Escherichia coli NCTC 10416 at 5 mg/ml by agar disk diffusion assay; assay type: functional; conditions: read-out: DIZ
[20] = tested on: Bacillus subtilis; test: Antibacterial activity against Bacillus subtilis NCTC 1040 at 5 mg/ml by agar disk diffusion assay; assay type: functional; conditions: read-out: DIZ
[21] = tested on: Human alphaherpesvirus 1; test: Antiviral activity against HSV1 infected african green monkey Vero cells at 10^-4 dilution of 5 mg/ml by plaque formation assay; assay type: functional
Procedure, shortened: (§4)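 Compound dilutions prepared from a 5 mg/mL DMSO stock, using the maximum non-toxic dilution for Vero cells over 3 days; 0.1 mL virus (10³) mixed with 0.1 mL compound for 1 h at room temperature; mixture inoculated onto washed Vero monolayers in 12-well plates and adsorbed at 37 °C; 2× MEM/agarose overlay applied; read-out % reduction in plaque count versus untreated virus control.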

[22] = tested on: Coxsackievirus B4; test: Antiviral activity against Coxsackievirus B4 infected african green monkey Vero cells at 10^-4 dilution of 5 mg/ml by plaque formation assay; assay type: functional, organism-based; procedure, shortened: as §4
[23] = tested on: Salmonella typhi; test: Antibacterial activity against Salmonella typhi NCIMB 9331 at 5 mg/ml by agar disk diffusion assay; assay type: functional, Salmonella enterica subsp. enterica serovar Typhi; conditions: Salmonella enterica, read-out: DIZ
[24] = tested on: Hepatovirus A; test: Antiviral activity against Hepatitis A virus infected african green monkey Vero cells at 10^-4 dilution of 5 mg/ml by plaque formation assay; assay type: functional; procedure, shortened: as §4
[25] = tested on: Staphylococcus aureus; test: Antimicrobial activity against Staphylococcus aureus NCTC 7447 by macrotube dilution assay; assay type: functional
[26] = tested on: Salmonella typhi; test: Antimicrobial activity against Salmonella typhi NCIMB 9331 by macrotube dilution assay; assay type: functional, Salmonella enterica subsp. enterica serovar Typhi; conditions: Salmonella enterica
[27] = tested on: Candida albicans; test: Antifungal activity against Candida albicans IMRU 3669 by macrotube dilution assay; assay type: functional
Procedure, shortened: (§5)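 Macrotube twofold dilution per NCCLS/CLSI guidelines for fungi; 2 mg compound in 2.0 mL DMF, serially diluted across 14 tubes of Czapek's Dox medium, with a control tube; inoculum added to halve the concentration; 30 °C for 72 h; MIC is the lowest concentration without visible growth.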

[28] = tested on: Bacillus subtilis; test: Antimicrobial activity against Bacillus subtilis NCTC 1040 by macrotube dilution assay; assay type: functional
[29] = tested on: Aspergillus niger; test: Antifungal activity against Aspergillus niger Ferm-BAM C-21 by macrotube dilution assay; assay type: functional; procedure, shortened: as §5
[30] = tested on: Klebsiella pneumoniae; test: Antimicrobial activity against Klebsiella pneumoniae NCIMB 9111 by macrotube dilution assay; assay type: functional
[31] = tested on: Aspergillus niger; test: Antifungal activity against Aspergillus niger Ferm-BAM C-21 at 1 mg/ml by agar disk diffusion assay; assay type: functional; conditions: read-out: DIZ; procedure, shortened: as §3
[32] = tested on: Aspergillus niger; test: Antifungal activity against Aspergillus niger Ferm-BAM C-21 at 2.5 mg/ml by agar disk diffusion assay; assay type: functional; conditions: read-out: DIZ; procedure, shortened: as §3
[33] = tested on: Staphylococcus aureus; test: Antibacterial activity against Staphylococcus aureus NCTC 7447 at 5 mg/ml by agar disk diffusion assay; assay type: functional; conditions: read-out: DIZ
[34] = tested on: Aspergillus niger; test: Antifungal activity against Aspergillus niger IMI 31726 at 5 mg/ml by agar disk diffusion assay; assay type: functional; conditions: read-out: DIZ

SMILES: O=c1n(-c2ccc(Cl)cc2)c2nc3ccccc3nc2n1-c1ccc(Cl)c(Cl)c1
- IC50 [1]: 7.38 µg/mL (≈ 16.7 µM)
- inhibition at 100 µg/mL [2]: 95%
- IC50 ([3]; u-251): Not Active
- IC50 ([4]; hct-116): Not Active
- inhibition at 50 µg/mL [5]: 70%
- inhibition at 25 µg/mL [6]: 30%
- IC50 ([7]; mcf7): Not Active
- IC50 [8]: 7.11 µg/mL (≈ 16.1 µM)

SMILES: CCOc1ccc(N2C(=O)N(c3c(CC)cc(Cc4cc(CC)c(N5C(=N)C(=S)N(c6ccc(OCC)cc6)C5=O)c(CC)c4)cc3CC)C(=N)C2=S)cc1
- IC50 [1]: 2.42 µg/mL (≈ 3.12 µM)
- zone of inhibition at 2500 µg/mL [9]: 13 mm
- zone of inhibition at 5000 µg/mL [10]: 15 mm
- zone of inhibition at 5000 µg/mL [11]: 13 mm
- zone of inhibition at 1000 µg/mL [12]: 12 mm
- inhibition at 100 µg/mL [2]: 90%
- zone of inhibition at 2500 µg/mL [13]: 14 mm
- IC50 ([3]; Homo sapiens, U-251, 48 h, read-out: IC50): 1.01 µg/mL (≈ 1.3 µM)
- zone of inhibition at 1000 µg/mL [14]: 13 mm
- IC50 ([4]; Homo sapiens, HCT-116, 48 h, read-out: IC50): 4.36 µg/mL (≈ 5.63 µM)
- inhibition at 50 µg/mL [5]: 80%
- zone of inhibition at 2500 µg/mL [15]: 14 mm
- inhibition at 25 µg/mL [6]: 60%
- IC50 ([7]; Homo sapiens, MCF7, 48 h, read-out: IC50): 2.15 µg/mL (≈ 2.77 µM)
- zone of inhibition at 5000 µg/mL [16]: 15 mm
- zone of inhibition at 5000 µg/mL [17]: 15 mm
- IC50 [8]: 5.44 µg/mL (≈ 7.02 µM)

SMILES: N=C1C(=S)N(c2ccc(Cl)c(Cl)c2)C(=O)N1c1ccc(Oc2ccc(N3C(=N)C(=S)N(c4ccc(Cl)c(Cl)c4)C3=O)cc2)cc1
- zone of inhibition at 2500 µg/mL [9]: 18 mm
- zone of inhibition at 5000 µg/mL [10]: 18 mm
- zone of inhibition at 1000 µg/mL ([18]; Pseudomonas aeruginosa, NCIB 9016, read-out: DIZ): 15 mm
- zone of inhibition at 2500 µg/mL [13]: 19 mm
- zone of inhibition at 1000 µg/mL [14]: 15 mm
- zone of inhibition at 2500 µg/mL [15]: 17 mm
- zone of inhibition at 5000 µg/mL [16]: 20 mm
- zone of inhibition at 5000 µg/mL [17]: 20 mm

SMILES: N=C1C(=S)N(c2ccc(Br)cc2)C(=O)N1c1ccc2c(c1)Cc1ccccc1-2
- zone of inhibition at 5000 µg/mL [10]: 13 mm
- zone of inhibition at 5000 µg/mL [19]: 14 mm
- zone of inhibition at 5000 µg/mL [20]: 13 mm
- Activity [21]: inactive
- Activity [22]: inactive
- zone of inhibition at 5000 µg/mL [23]: 16 mm
- Activity [24]: inactive

SMILES: N#CC(=S)Nc1ccc(Cl)c(Cl)c1 [listing 1 of 2 here]
- zone of inhibition at 5000 µg/mL [17]: 19 mm

SMILES: N#CC(=S)Nc1ccc(Cl)c(Cl)c1 [listing 2 of 2 here]
- MIC [25]: 3.9 µg/mL (≈ 16.9 µM)
- diameter of the inhibition zone (DIZ) [9]: 37 mm
- zone of inhibition at 5000 µg/mL [10]: 44 mm
- zone of inhibition at 5000 µg/mL [11]: 56 mm
- zone of inhibition at 1000 µg/mL [12]: 37 mm
- diameter of the inhibition zone (DIZ) [18]: 35 mm
- diameter of the inhibition zone (DIZ) [13]: 41 mm
- MIC [26]: 0.24 µg/mL (≈ 1.04 µM)
- diameter of the inhibition zone (DIZ) [14]: 40 mm
- MIC [27]: 0.97 µg/mL (≈ 4.2 µM)
- zone of inhibition at 2500 µg/mL [15]: 40 mm
- MIC [28]: 0.97 µg/mL (≈ 4.2 µM)
- diameter of the inhibition zone (DIZ) [16]: 43 mm
- MIC [29]: 15.6 µg/mL (≈ 67.5 µM)
- MIC [30]: 1.95 µg/mL (≈ 8.44 µM)
- diameter of the inhibition zone (DIZ) [17]: 38 mm
- zone of inhibition at 1000 µg/mL [31]: 29 mm
- zone of inhibition at 2500 µg/mL [32]: 45 mm

SMILES: CCN(CC)CC.N#CC(=S)Nc1ccc(Cl)c(Cl)c1
- diameter of the inhibition zone (DIZ) [9]: 16 mm
- diameter of the inhibition zone (DIZ) [18]: 13 mm
- diameter of the inhibition zone (DIZ) [13]: 16 mm
- diameter of the inhibition zone (DIZ) [14]: 15 mm
- diameter of the inhibition zone (DIZ) [16]: 17 mm

SMILES: N=C1C(=S)N(c2ccc(I)cc2)C(=O)N1c1cc(Cl)c(Cl)cc1Cl
- zone of inhibition at 5000 µg/mL [10]: 17 mm
- zone of inhibition at 5000 µg/mL [19]: 16.5 mm
- zone of inhibition at 5000 µg/mL [20]: 17 mm
- zone of inhibition at 5000 µg/mL [33]: 18 mm
- Activity [21]: inactive
- zone of inhibition at 5000 µg/mL [34]: 20 mm
- Activity [22]: inactive
- zone of inhibition at 5000 µg/mL [23]: 17 mm
- Activity [24]: 40%

Source: ChEMBL document CHEMBL1155362, “Synthesis, characterization and derivatization of some novel types of mono- and bis-imidazolidineiminothiones and imidazolidineiminodithiones with antitumor, antiviral, antibacterial and antifungal activities--part I” (Eur J Med Chem, 2009)
